# Laboratory results as given in ChEMBL document CHEMBL1165870, “Cytotoxicity of new alkylamino- and phenylamino-containing polyfluorinated derivatives of 1,4-naphthoquinone” (Eur J Med Chem, 2010).
# Columns and labels:
# Salmonella typhimurium [1] = assay: Suppression in mutagenesity in Salmonella Typhimurium TA102 assessed as 100 to 50% suppression of revertant formation by Ames assay; settings: Salmonella enterica
# Salmonella typhimurium [2] = assay: Suppression in H2O2-iduced mutagenesity in Salmonella Typhimurium TA102 assessed as 150 to 100 % suppression of revertant formation by Ames assay; settings: Salmonella enterica
# RPMI-8226 = assay: Cytotoxicity against human RPMI8226 cells after 72 hrs by MTT assay; format: functional, cell-based; settings: RPMI-8226, 72 h
# [3] = Cytotoxicity against mouse PMF after 72 hrs by MTT assay
# [4] = Cytotoxicity against mouse LMTK cells after 72 hrs by MTT assay; format: cell-based; settings: L-M(TK-)
# Salmonella typhimurium [5] = assay: Suppression in H2O2-iduced mutagenesity in Salmonella Typhimurium TA102 assessed as 100 to 50 % suppression of revertant formation by Ames assay; settings: Salmonella enterica
# MCF7 = assay: Cytotoxicity against human MCF7 cells after 72 hrs by MTT assay; format: functional, cell-based; settings: MCF7, 72 h
# [6] = Growth inhibition of mouse PMF at 25 ug/ml after 72 hrs by MTT assay; settings: mouse PMF cells, read-out: GI
# Procedure, shortened: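 PMF cells (about 2000 per well) seeded and held 24 h at 37 °C in IMDM or RPMI 1640 under 5% CO2, then exposed to compound.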
# Salmonella typhimurium [7] = assay: Suppression in mutagenesity in Salmonella Typhimurium TA102 assessed as 100 to 50% suppression of revertant formation at 50 ug/ml by Ames assay
# [8] = Growth inhibition of mouse LMTK cells at 173 uM after 72 hrs by MTT assay; format: cell-based
SMILES,IC50 (Salmonella typhimurium [1]),IC50 (Salmonella typhimurium [2]),IC50 (RPMI-8226),IC50 [3],IC50 [4],IC50 (Salmonella typhimurium [5]),IC50 (MCF7),"inhibition at 72 h, 25 ug/ml [6]",Activity (Salmonella typhimurium [7]),growth inhibition (GI) [8]
CC(C)(C)NC1=C(F)C(=O)c2c(F)c(F)c(F)c(F)c2C1=O,12.2 µM,1.4 µM,3.5 µM,3.1 µM,6.3 µM,6.9 µM,2.5 µM,–,–,–
CCN(CC)C1=C(F)C(=O)c2c(F)c(F)c(F)c(F)c2C1=O,18.5 µM,0.86 µM,6.9 µM,28.2 µM,62.7 µM,2.7 µM,4.1 µM,–,–,–
CCNC1=C(F)C(=O)c2c(F)c(F)c(F)c(F)c2C1=O,0.69 µM,0.094 µM,2.4 µM,30.9 µM,11 µM,1 µM,8.6 µM,–,–,–
O=C1C(F)=C(Nc2ccccc2)C(=O)c2c(F)c(F)c(F)c(F)c21,0.59 µM,0.089 µM,2.4 µM,7.4 µM,11.8 µM,0.15 µM,2.4 µM,–,–,–
CC1=C(Nc2ccccc2)C(=O)c2c(F)c(F)c(F)c(F)c2C1=O,> 149 µM,0.75 µM,22.4 µM,–,104 µM,21.8 µM,13.4 µM,45%,24%,–
CC1=C(SCCO)C(=O)c2c(F)c(F)c(F)c(F)c2C1=O,0.81 µM,–,14.8 µM,–,–,0.44 µM,173 µM,–,–,Not Active
